Measured values from ChEMBL document CHEMBL5303300, “EUbOPEN Chemogenomics Library - Multiplex” (2023).
“And” between values parts separate entries of the source, which are not always exact repeats. Identical values can stand only once.

System: Fibroblast
Assay: Multiplex assay against human fibroblast
Assay type: toxicity, cell-based
Settings: number of replicates 2
Summary of the method: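 Live cells were stained at seeding with Hoechst33342, BioTracker Green Microtubule Cytoskeleton Dye, MitoTracker Red and Annexin V Alexa Fluor 680, then imaged on a CQ1 microscope at 37°C and 5% CO2 after compound addition. CellPathfinder machine-learning gating split cells into Hoechst high-intensity objects or normal cells. Normal cells were split into healthy, pyknosed or fragmented nuclei, and pyknosed cells into mitotic or apoptotic. Tubulin, mitochondrial-mass and membrane-permeability phenotypes are per cents of healthy-nucleus cells.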

[1] = 12 h, 1 µM, compound concentration 1 uM
[2] = 12 h, 10 µM, compound concentration 10 uM
[3] = 24 h, 1 µM, compound concentration 1 uM
[4] = 24 h, 10 µM, compound concentration 10 uM
[5] = 48 h, 1 µM, compound concentration 1 uM
[6] = 48 h, 10 µM, compound concentration 10 uM

## Cc1c(C(=O)Nc2ccc(N3C[C@@H](C)O[C@@H](C)C3)nc2)cccc1-c1ccc(OC(F)(F)F)cc1 [SONIDEGIB]
[1]
  Population Apoptotic (%): 46% and 32%
  Population Fragmented Nuclei (%): 13% and 9%
  Population Healthy Nuclei (%): 64% and 70%
  Population Hoechst High Intensity Objects (%): 0%
  Population Membrane Permeable-Phenotype (%): 5%
  Population Mitochondria Different-Phenotype (%): 0% and 1%
  Population Mitotic Cells (%): 53% and 67%
  Population Normal (%): 100%
  Population Pyknosed Nuclei (%): 22% and 20%
  Population Tubulin-Different-Phenotype (%): 16% and 10%
  Total Cell Count: 193 and 230
[2]
  Population Apoptotic (%): 55% and 38%
  Population Fragmented Nuclei (%): 8% and 9%
  Population Healthy Nuclei (%): 83% and 80%
  Population Hoechst High Intensity Objects (%): 0%
  Population Membrane Permeable-Phenotype (%): 1% and 0%
  Population Mitochondria Different-Phenotype (%): 1% and 0%
  Population Mitotic Cells (%): 44% and 61%
  Population Normal (%): 100%
  Population Pyknosed Nuclei (%): 7% and 10%
  Population Tubulin-Different-Phenotype (%): 1% and 7%
  Total Cell Count: 117 and 128
[3]
  Population Apoptotic (%): 53% and 52%
  Population Fragmented Nuclei (%): 15% and 12%
  Population Healthy Nuclei (%): 60% and 69%
  Population Hoechst High Intensity Objects (%): 0%
  Population Membrane Permeable-Phenotype (%): 3%
  Population Mitochondria Different-Phenotype (%): 1% and 0%
  Population Mitotic Cells (%): 46% and 47%
  Population Normal (%): 100%
  Population Pyknosed Nuclei (%): 24% and 17%
  Population Tubulin-Different-Phenotype (%): 10% and 7%
  Total Cell Count: 179 and 224
[4]
  Population Apoptotic (%): 53% and 57%
  Population Fragmented Nuclei (%): 15% and 16%
  Population Healthy Nuclei (%): 73% and 70%
  Population Hoechst High Intensity Objects (%): 0%
  Population Membrane Permeable-Phenotype (%): 4% and 5%
  Population Mitochondria Different-Phenotype (%): 0% and 2%
  Population Mitotic Cells (%): 46% and 42%
  Population Normal (%): 100%
  Population Pyknosed Nuclei (%): 10% and 13%
  Population Tubulin-Different-Phenotype (%): 4% and 8%
  Total Cell Count: 123 and 141
[5]
  Population Apoptotic (%): 63% and 45%
  Population Fragmented Nuclei (%): 16% and 12%
  Population Healthy Nuclei (%): 65% and 72%
  Population Hoechst High Intensity Objects (%): 0%
  Population Membrane Permeable-Phenotype (%): 1% and 5%
  Population Mitochondria Different-Phenotype (%): 0%
  Population Mitotic Cells (%): 36% and 54%
  Population Normal (%): 100%
  Population Pyknosed Nuclei (%): 18% and 15%
  Population Tubulin-Different-Phenotype (%): 9% and 3%
  Total Cell Count: 162 and 218
[6]
  Population Apoptotic (%): 57% and 66%
  Population Fragmented Nuclei (%): 13% and 18%
  Population Healthy Nuclei (%): 75% and 59%
  Population Hoechst High Intensity Objects (%): 0%
  Population Membrane Permeable-Phenotype (%): 4% and 6%
  Population Mitochondria Different-Phenotype (%): 0% and 1%
  Population Mitotic Cells (%): 42% and 33%
  Population Normal (%): 100%
  Population Pyknosed Nuclei (%): 10% and 21%
  Population Tubulin-Different-Phenotype (%): 3% and 6%
  Total Cell Count: 128 and 138

## Cc1ccc2c(c1CCC(=O)O)CC[C@@H](NS(=O)(=O)c1ccc(Cl)cc1)C2 [TERUTROBAN]
[1]
  Population Apoptotic (%): 25% and 43%
  Population Fragmented Nuclei (%): 8%
  Population Healthy Nuclei (%): 71% and 75%
  Population Hoechst High Intensity Objects (%): 0%
  Population Membrane Permeable-Phenotype (%): 5% and 3%
  Population Mitochondria Different-Phenotype (%): 1%
  Population Mitotic Cells (%): 74% and 56%
  Population Normal (%): 100%
  Population Pyknosed Nuclei (%): 19% and 15%
  Population Tubulin-Different-Phenotype (%): 10% and 7%
  Total Cell Count: 221 and 236
[2]
  Population Apoptotic (%): 40% and 55%
  Population Fragmented Nuclei (%): 8% and 15%
  Population Healthy Nuclei (%): 69% and 67%
  Population Hoechst High Intensity Objects (%): 0%
  Population Membrane Permeable-Phenotype (%): 11% and 7%
  Population Mitochondria Different-Phenotype (%): 1% and 0%
  Population Mitotic Cells (%): 59% and 44%
  Population Normal (%): 100%
  Population Pyknosed Nuclei (%): 21% and 16%
  Population Tubulin-Different-Phenotype (%): 26% and 19%
  Total Cell Count: 203 and 208
[3]
  Population Apoptotic (%): 50% and 40%
  Population Fragmented Nuclei (%): 10% and 14%
  Population Healthy Nuclei (%): 74% and 75%
  Population Hoechst High Intensity Objects (%): 0%
  Population Membrane Permeable-Phenotype (%): 1%
  Population Mitochondria Different-Phenotype (%): 1% and 0%
  Population Mitotic Cells (%): 50% and 59%
  Population Normal (%): 100%
  Population Pyknosed Nuclei (%): 14% and 10%
  Population Tubulin-Different-Phenotype (%): 9% and 3%
  Total Cell Count: 219 and 249
[4]
  Population Apoptotic (%): 52% and 51%
  Population Fragmented Nuclei (%): 10% and 14%
  Population Healthy Nuclei (%): 73% and 72%
  Population Hoechst High Intensity Objects (%): 0%
  Population Membrane Permeable-Phenotype (%): 5% and 8%
  Population Mitochondria Different-Phenotype (%): 2% and 0%
  Population Mitotic Cells (%): 47% and 48%
  Population Normal (%): 100%
  Population Pyknosed Nuclei (%): 16% and 13%
  Population Tubulin-Different-Phenotype (%): 20% and 11%
  Total Cell Count: 218 and 222
[5]
  Population Apoptotic (%): 70% and 77%
  Population Fragmented Nuclei (%): 13% and 14%
  Population Healthy Nuclei (%): 77% and 76%
  Population Hoechst High Intensity Objects (%): 0%
  Population Membrane Permeable-Phenotype (%): 5% and 2%
  Population Mitochondria Different-Phenotype (%): 0%
  Population Mitotic Cells (%): 30% and 22%
  Population Normal (%): 100%
  Population Pyknosed Nuclei (%): 8%
  Population Tubulin-Different-Phenotype (%): 7% and 1%
  Total Cell Count: 225 and 259
[6]
  Population Apoptotic (%): 62% and 38%
  Population Fragmented Nuclei (%): 8% and 16%
  Population Healthy Nuclei (%): 79% and 77%
  Population Hoechst High Intensity Objects (%): 0%
  Population Membrane Permeable-Phenotype (%): 6% and 3%
  Population Mitochondria Different-Phenotype (%): 1% and 0%
  Population Mitotic Cells (%): 37% and 61%
  Population Normal (%): 100%
  Population Pyknosed Nuclei (%): 12% and 5%
  Population Tubulin-Different-Phenotype (%): 12%
  Total Cell Count: 230 and 225
